The text below walks through data of ChEMBL document CHEMBL1158804, “Lupane triterpenoids from Maytenus species” (J Nat Prod, 2005).

Broadly, the IC50 is the point on the concentration scale where inhibition reaches its midpoint. One may read the MIC as the least concentration at which growth counts as inhibited.

The subject of one experiment is HeLa. Put plainly: Cytotoxicity against human HeLa cells after 48 hrs by MTT assay. The class given is functional, cell-based. The essentials: (§1)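 Monolayers are cultured in DMEM with 5% fetal calf serum and 1% penicillin-streptomycin at 37 °C, 5% CO2 and 90% humidity. Exponentially growing cells (2 × 10^4 cells/well) are exposed to a range of compound concentrations for 48 h at 37 °C. Viability is read by colorimetric MTT reduction.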
For orientation: Tetrazolium dyes change colour on reduction, which living cells bring about.

The test system of experiment [1] is Bacillus cereus. Description: Antibacterial activity against Bacillus cereus CECT 496 by broth microdilution method. The class given is functional. The procedure, abridged:
(§2)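 Compounds are dissolved in DMSO. The minimal inhibitory concentration is estimated by broth microdilution.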
On the technique in general: In broth dilution the organism is exposed to a series of concentrations in liquid medium.

Experiment [2] deals with Bacillus pumilus. Description: Antibacterial activity against Bacillus pumilus CECT 29 by broth microdilution method. The class given is functional. The essentials: as §2
The subject of another experiment is HEp-2. Description: Cytotoxicity against human Hep2 cells after 48 hrs by MTT assay. The format is functional, cell-based. The following applies: HEp-2, 48 h. The essentials:
as §1

The test system of experiment [3] is Bacillus subtilis. Put plainly: Antibacterial activity against Bacillus subtilis CECT 39 by broth microdilution method. The class given is functional. The essentials:
as §2

The next experiment relates to Vero. Description: Cytotoxicity against african green monkey Vero cells after 48 hrs by MTT assay. The conditions noted are these: Chlorocebus sabaeus. The class given is cell-based. The procedure, abridged:
as §1

For experiment [4], the system named is Staphylococcus saprophyticus. Put plainly: Antibacterial activity against Staphylococcus saprophyticus CECT 235 up to 40 ug/mL by broth microdilution method. The class given is functional, organism-based. The essentials: as §2
The next experiment relates to Proteus mirabilis. Put plainly: Antibacterial activity against Proteus mirabilis CECT170 up to 40 ug/mL by broth microdilution method. The format is functional, organism-based. The essentials:
as §2

Experiment [5] has as its system Bacillus pumilus. Description: Antibacterial activity against Bacillus pumilus CECT 29 up to 40 ug/mL by broth microdilution method. The class given is functional, organism-based. The essentials: as §2
Experiment [6] concerns Bacillus cereus. Description: Antibacterial activity against Bacillus cereus CECT 496 up to 40 ug/mL by broth microdilution method. The format is functional, organism-based. The procedure, abridged:
as §2

The subject of another experiment is Priestia megaterium. Description: Antibacterial activity against Bacillus megaterium CECT 44 up to 40 ug/mL by broth microdilution method. The format is functional, organism-based. The essentials: as §2
For the next experiment, the system named is Staphylococcus aureus. Put plainly: Antibacterial activity against Staphylococcus aureus ATCC 6538 up to 40 ug/mL by broth microdilution method. The class given is functional, organism-based. The procedure, abridged:
as §2

Another experiment concerns Pseudomonas aeruginosa. Description: Antibacterial activity against Pseudomonas aeruginosa AK 958 up to 40 ug/mL by broth microdilution method. The class given is functional, organism-based. The procedure, abridged:
as §2

Experiment [7] deals with Bacillus subtilis. Description: Antibacterial activity against Bacillus subtilis CECT 39 up to 40 ug/mL by broth microdilution method. The format is functional, organism-based. The procedure, abridged: as §2
The next experiment has as its system Enterococcus faecalis. Description: Antibacterial activity against Enterococcus faecalis CECT 795 up to 40 ug/mL by broth microdilution method. The format is functional, organism-based. The procedure, abridged:
as §2

Experiment [8] relates to Mycolicibacterium smegmatis. Description: Antibacterial activity against Mycobacterium smegmatis CECT 3032 up to 40 ug/mL by broth microdilution method. The class given is functional, organism-based. The procedure, abridged:
as §2

The test system of another experiment is Escherichia coli. Put plainly: Antibacterial activity against Escherichia coli CECT 99 up to 40 ug/mL by broth microdilution method. The format is functional, organism-based. The essentials:
as §2

In experiment [9] the test system is Staphylococcus epidermidis. Put plainly: Antibacterial activity against Staphylococcus epidermidis CECT 232 up to 40 ug/mL by broth microdilution method. The class given is functional, organism-based. The essentials: as §2
In a further experiment the test system is Candida albicans. Put plainly: Antifungal activity against Candida albicans UBC1 up to 40 ug/mL by broth microdilution method. The class given is functional, organism-based. The procedure, abridged:
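The yeast is grown on Sabouraud agar at 37 °C. Compounds are dissolved in DMSO, and the minimal inhibitory concentration is estimated by broth microdilution.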

The subject of a further experiment is Salmonella. Put plainly: Antibacterial activity against Salmonella sp. CECT 456 up to 40 ug/mL by broth microdilution method. The format is functional, organism-based. The procedure, abridged:
as §2

Values after ≈ are worked out from the molar mass of the structure shown. Active and inactive are the calls of the source. The rule behind the calls is not given here.

In the case of `C=C(C)[C@@H]1CC[C@]2(C(=O)O)CC[C@]3(C)[C@@H](CC[C@@H]4[C@@]5(C)CCC(=O)C(C)(C)[C@@H]5[C@H](O)C[C@]43C)[C@@H]12`, the 50% inhibitory concentration (IC50) in the experiment with HeLa, in the experiment with HEp-2 and in the experiment on Vero was greater than 10 µg/mL each time. Besides, the MIC against Bacillus cereus [1] is 25 µg/mL (≈ 53.1 µM); against Bacillus pumilus [2], 20 µg/mL (≈ 42.5 µM); against Bacillus subtilis [3], 35 µg/mL (≈ 74.4 µM).
On to `C=C(C)[C@@H]1CC[C@]2(CO)CC[C@]3(C)[C@H](CC[C@@H]4[C@@]5(C)CC[C@@H](O)C(C)(C)[C@@H]5CC[C@]43C)[C@@H]12` [3-EPI-BETULIN], for which the outcome (in experiment [4]; in the experiment with Proteus mirabilis; with Bacillus pumilus [5]; with Bacillus cereus [6]; with Priestia megaterium; in the experiment on Staphylococcus aureus) was inactive. In addition, the result (in the experiment with Pseudomonas aeruginosa; with Bacillus subtilis [7]; in the experiment on Enterococcus faecalis; in experiment [8]; in the experiment on Escherichia coli; in experiment [9]) was inactive. The result with Candida albicans and in the experiment with Salmonella was inactive. The IC50 in the experiment with HeLa, in the experiment with HEp-2 and in the experiment on Vero was greater than 10 µg/mL throughout.
`C=C(C)[C@@H]1CC[C@]2(C)CC[C@]3(C)[C@@H](CC[C@@H]4[C@@]5(C)[C@H](O)CC(=O)C(C)(C)[C@@H]5CC[C@]43C)[C@@H]12` [GLOCHIDONOL]: the outcome (in [4]; with Proteus mirabilis; in the experiment with Bacillus pumilus [5]; with Bacillus cereus [6]; in the experiment with Priestia megaterium; with Staphylococcus aureus) was inactive. The result (in the experiment with Pseudomonas aeruginosa; with Bacillus subtilis [7]; in the experiment with Enterococcus faecalis; in experiment [8]; in the experiment with Escherichia coli; in [9]) was inactive. For the same molecule, the result with Candida albicans and in the experiment on Salmonella was inactive. The IC50 in the experiment with HeLa, in the experiment with HEp-2 and with Vero was less than 10 µg/mL in each case.
With `CC(C)[C@@H]1CC[C@]2(C)CC[C@]3(C)[C@@H](CC[C@@H]4[C@@]5(C)CC[C@H](OC(=O)/C=C/c6ccc(O)c(O)c6)C(C)(C)[C@@H]5CC[C@]43C)[C@@H]12`, the result (in experiment [4]; with Proteus mirabilis; with Bacillus pumilus [5]; in the experiment on Bacillus cereus [6]; in the experiment on Priestia megaterium; in the experiment on Staphylococcus aureus) was inactive. The outcome (with Pseudomonas aeruginosa; with Bacillus subtilis [7]; with Enterococcus faecalis; in experiment [8]; in the experiment with Escherichia coli; in experiment [9]) was inactive. For the same molecule, the outcome in the experiment on Candida albicans and in the experiment with Salmonella was inactive. For the same molecule, the IC50 with HeLa, with HEp-2 and in the experiment on Vero was greater than 10 µg/mL in each case.
For `C=C(C)[C@@H]1CC[C@]2(C(=O)O)CC[C@]3(C)[C@H](CC[C@@H]4[C@@]5(C)CC[C@@H](O)C(C)(C)[C@@H]5CC[C@]43C)[C@@H]12` [EPIBETULINIC ACID], the outcome (in [4]; with Proteus mirabilis; in the experiment on Bacillus pumilus [5]; with Bacillus cereus [6]; in the experiment on Priestia megaterium; in the experiment on Staphylococcus aureus) was inactive. The outcome (in the experiment with Pseudomonas aeruginosa; with Bacillus subtilis [7]; with Enterococcus faecalis; in experiment [8]; with Escherichia coli; in experiment [9]) was inactive. The result in the experiment on Candida albicans and in the experiment with Salmonella was inactive. Besides, the IC50 with HeLa was 2.1 µg/mL (≈ 4.6 µM); with HEp-2, 3.1 µg/mL (≈ 6.79 µM); with Vero it was greater than 10 µg/mL.
With `C=C(C)[C@@H]1CC[C@]2(CO)CC[C@]3(C)[C@H](C[C@@H](O)[C@@H]4[C@@]5(C)CC[C@@H](O)C(C)(C)[C@@H]5CC[C@]43C)[C@@H]12`, the outcome (in experiment [4]; in the experiment with Proteus mirabilis; with Bacillus pumilus [5]; with Bacillus cereus [6]; in the experiment on Priestia megaterium; in the experiment on Staphylococcus aureus) was inactive. Besides, the result (with Pseudomonas aeruginosa; in the experiment on Bacillus subtilis [7]; in the experiment with Enterococcus faecalis; in [8]; in the experiment on Escherichia coli; in experiment [9]) was inactive. For the same molecule, the outcome in the experiment with Candida albicans and with Salmonella was inactive. In addition, the IC50 in the experiment with HeLa, in the experiment on HEp-2 and in the experiment with Vero was greater than 10 µg/mL in each case.
Take `C=C(C)[C@@H]1CC[C@]2(C)CC[C@]3(C)[C@@H](CC[C@@H]4[C@@]5(C)C=CC(=O)C(C)(C)[C@@H]5CC[C@]43C)[C@@H]12` [GLOCHIDONE]: the outcome (in [4]; in the experiment with Proteus mirabilis; with Bacillus pumilus [5]; in the experiment on Bacillus cereus [6]; in the experiment with Priestia megaterium; in the experiment on Staphylococcus aureus) was inactive. Also, the result (in the experiment with Pseudomonas aeruginosa; in the experiment on Bacillus subtilis [7]; in the experiment on Enterococcus faecalis; in experiment [8]; with Escherichia coli; in [9]) was inactive. Moreover, the outcome in the experiment with Candida albicans and with Salmonella was inactive. Moreover, the IC50 in the experiment on HeLa, in the experiment with HEp-2 and with Vero was greater than 10 µg/mL throughout.
Turning to `C=C(C)[C@@H]1CC[C@]2(C)CC[C@]3(C)[C@H](CC[C@@H]4[C@@]5(C)CCC(=O)C(C)(C)[C@@H]5CC[C@]43C)[C@@H]12` [LUPENONE], the outcome (in experiment [4]; with Proteus mirabilis; in the experiment with Bacillus pumilus [5]; in the experiment with Bacillus cereus [6]; in the experiment on Priestia megaterium; with Staphylococcus aureus) was inactive. Further, the result (in the experiment with Pseudomonas aeruginosa; in the experiment on Bacillus subtilis [7]; in the experiment on Enterococcus faecalis; in experiment [8]; with Escherichia coli; in experiment [9]) was inactive. Moreover, the outcome in the experiment with Candida albicans and in the experiment with Salmonella was inactive. Also, the IC50 in the experiment on HeLa, in the experiment on HEp-2 and in the experiment on Vero was greater than 10 µg/mL in each case.
